Published values gathered from unrelated publications.
Compare with care: the assays were run in different laboratories.
KIT: Mast/stem cell growth factor receptor Kit (KIT, Homo sapiens, UniProt P10721)
KIT D816V: Mast/stem cell growth factor receptor Kit (KIT, Homo sapiens, UniProt P10721, D816V)

Compound | target | observed | action | technique | tested at | measurement | value
Cn1cc(-c2cccc(N3CCc4c(sc5c4CC(C)(C)C5)C3=O)c2CO)cc(Nc2ccncn2)c1=O | KIT | enzyme activity | inhibitor |  | 1 µM | inhibition | -11%
Nc1ncc(-c2nc(N3CCOCC3)nc(N3CCOCC3)n2)c(C(F)F)n1 | KIT D816V | binding |  | competition with immobilised ligand | 10 µM | remaining binding | 58%
O=c1[nH]c2ccccc2n1C1CCN(Cc2ccc(-c3[nH]c4cc5ncnc5cc4nc3-c3ccccc3)cc2)CC1 | KIT | cell-free assay |  |  | 0.5 µM | remaining signal | 91.7%
COCc1c(-c2cc3cc(C)cc(OC)c3s2)c2c(N)ncnn2c1CN1CCNC(=O)C1 | Mast/stem cell growth factor receptor Kit (KIT, Homo sapiens, UniProt P10721, L576P) | cell-free assay |  | competition with immobilised ligand | 1 µM | inhibition | 93.1%
C=CC(=O)Nc1cccc(CN2C(=O)N(c3c(Cl)c(OC)cc(OC)c3Cl)Cc3cnc(NCCCCN(CC)CC)nc32)c1 | KIT | binding |  | competition with immobilised ligand | 10 µM | remaining binding | 1.2%
Cn1cncc1[C@@](O)(COc1ccc(C#N)cc1-c1ccc(OC(F)(F)F)cc1)c1ccc(C#N)cc1 | Mast/stem cell growth factor receptor Kit (KIT, Homo sapiens, UniProt P10721, A829P) | cell-free assay |  | competition with immobilised ligand | 1 µM | remaining binding | 100%
COc1ncccc1-c1cnn2ccc(N3CCN(C(=O)OC(C)C)CC3)nc12 | KIT | binding |  | competition with immobilised ligand | 1 µM | remaining binding | 84%
C#Cc1n[nH]c2c(-c3cn(C(C)c4ccccn4)c(=O)[nH]c3=O)cc(F)cc12 (centres unmarked) | KIT | enzyme activity | inhibitor |  | 1 µM | inhibition | -6.3%
Cc1nn(C)cc1-c1nc2c(N3CCN(Cc4ccc(Cl)cc4)CC3)c(Cl)cnc2[nH]1 | KIT D816V | binding |  | competition with immobilised ligand | 1 µM | remaining binding | 9.2%
C#Cc1n[nH]c2c(-c3cn([C@@H](C)c4ccccc4)c(=O)[nH]c3=O)cc(F)cc12 | KIT | enzyme activity | inhibitor |  | 0.1 µM | inhibition | 0.1%
Cn1cc(-c2cc(F)cc(N3CCn4c(cc5c4CCCC5)C3=O)c2CO)cc(Nc2ccc(N3CCN(C4COC4)CC3)cn2)c1=O | KIT | enzyme activity | inhibitor |  | 0.1 µM | inhibition | 5%
